Source: ChEMBL document CHEMBL1152689, “Synthesis, tautomerism, and antimicrobial, anti-HCV, anti-SSPE, antioxidant, and antitumor activities of arylazobenzosuberones” (Bioorg Med Chem, 2009)
Converted amounts (≈) assume the structure as drawn. The source made the active and inactive calls. No cut-off for these calls is given here.

Experiments:
Measles morbillivirus = assay: Antiviral activity against Measles virus infected in intracranially dosed hamster assessed as inhibition of subacute sclerosing panencephalitis; format: functional
Method in brief: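 Hamsters under ether anesthesia injected intracranially, into the subarachnoid space at 2 mm depth, at 5, 10 and 20 mg/kg/day for 10 days. Four animals per group sacrificed on days 1–20. Brains homogenized in PBS and centrifuged, supernatant deproteinized with ethanol, then MIC in brain tissue determined by HPLC and bioassay.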

Staphylococcus aureus [1] = assay: Antimicrobial activity against Staphylococcus aureus at 5 ug/mL by agar diffusion method; format: functional; details: read-out: IZ
Pseudomonas aeruginosa [2] = assay: Antimicrobial activity against Pseudomonas aeruginosa at 2.5 ug/mL by agar diffusion method; format: functional; details: read-out: IZ
[3] = tested on: Syncephalastrum racemosum; assay: Antimicrobial activity against Syncephalastrum racemosum at 1.25 ug/mL by agar diffusion method; format: functional; details: read-out: IZ
Pseudomonas aeruginosa [4] = assay: Antimicrobial activity against Pseudomonas aeruginosa at 1.25 ug/mL by agar diffusion method; format: functional; details: read-out: IZ
Candida albicans [5] = assay: Antimicrobial activity against Candida albicans at 1.25 ug/mL by agar diffusion method; format: functional; details: read-out: IZ
Aspergillus fumigatus [6] = assay: Antimicrobial activity against Aspergillus fumigatus at 2.5 ug/mL by agar diffusion method; format: functional; details: read-out: IZ
Staphylococcus aureus [7] = assay: Antimicrobial activity against Staphylococcus aureus at 2.5 ug/mL by agar diffusion method; format: functional; details: read-out: IZ
Bacillus subtilis [8] = assay: Antimicrobial activity against Bacillus subtilis at 5 ug/mL by agar diffusion method; format: functional; details: read-out: IZ
Escherichia coli [9] = assay: Antimicrobial activity against Escherichia coli at 1.25 ug/mL by agar diffusion method; format: functional; details: read-out: IZ
[10] = tested on: Radical scavenging activity; assay: Antioxidant activity assessed as DPPH free radical scavenging activity by measuring reduction in DPPH absorbance by ELISA relative to untreated control; format: functional; design: concentration or dose not given beside the values
Method in brief: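 Test compounds dissolved in DMSO, ascorbic acid standard in water, both serially diluted. 10 µl sample added to 90 µl of 100 µM DPPH in methanol and kept in the dark at 37 °C for 30 min. Absorbance read at 515 nm. Blank is DMSO plus DPPH. % reduction = (A_B − A_A)/A_B × 100. Run in triplicate.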

Candida albicans [11] = assay: Antimicrobial activity against Candida albicans at 2.5 ug/mL by agar diffusion method; format: functional; details: read-out: IZ
[12] = molecular target: DNA topoisomerase 2-alpha (Mus musculus) (UniProt Q01320); assay: Inhibition of topoisomerase 2 from mouse P388 cells assessed as relaxation of pBR322 DNA by agarose gel electrophoresis relative to etoposide; format: cell-based
Method in brief: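 Topoisomerase II purified from P388 cells. One unit relaxes 0.125 µg supercoiled pBR322 DNA, incubated with or without inhibitor at 30 °C for 1 h in 50 mM Tris-HCl pH 8.0, 100 mM KCl, 10 mM MgCl2, 0.5 mM DTT, 1 mM ATP and 30 µg/ml BSA. Products run on 0.7% agarose in TBE, stained with ethidium bromide and imaged under UV.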

Hepatitis C virus = assay: Antiviral activity against HCV by cell based replicon assay; format: functional, Hepacivirus hominis
Method in brief: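 HCV replicon cells plated at 1×10^4 per well. Next day incubated at 37 °C with serially diluted compound in DMEM with 2% FBS and 0.5% DMSO. HCV RNA copy number measured by quantitative RT-PCR on total cellular RNA. Each point is the average of five replicates. Cytotoxicity measured by MTS in parallel.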

Aspergillus fumigatus [13] = assay: Antimicrobial activity against Aspergillus fumigatus at 5 ug/mL by agar diffusion method; format: functional; details: read-out: IZ
Penicillium italicum [14] = assay: Antimicrobial activity against Penicillium italicum at 5 ug/mL by agar diffusion method; format: functional; details: read-out: IZ
Penicillium italicum [15] = assay: Antimicrobial activity against Penicillium italicum at 1.25 ug/mL by agar diffusion method; format: functional; details: read-out: IZ
[16] = tested on: Syncephalastrum racemosum; assay: Antimicrobial activity against Syncephalastrum racemosum at 2.5 ug/mL by agar diffusion method; format: functional; details: read-out: IZ
[17] = molecular target: T1, DNA topoisomerase 1 (Homo sapiens) (UniProt P11387); assay: Inhibition of topoisomerase 1 relative to etoposide
T1 sequence (whole entry): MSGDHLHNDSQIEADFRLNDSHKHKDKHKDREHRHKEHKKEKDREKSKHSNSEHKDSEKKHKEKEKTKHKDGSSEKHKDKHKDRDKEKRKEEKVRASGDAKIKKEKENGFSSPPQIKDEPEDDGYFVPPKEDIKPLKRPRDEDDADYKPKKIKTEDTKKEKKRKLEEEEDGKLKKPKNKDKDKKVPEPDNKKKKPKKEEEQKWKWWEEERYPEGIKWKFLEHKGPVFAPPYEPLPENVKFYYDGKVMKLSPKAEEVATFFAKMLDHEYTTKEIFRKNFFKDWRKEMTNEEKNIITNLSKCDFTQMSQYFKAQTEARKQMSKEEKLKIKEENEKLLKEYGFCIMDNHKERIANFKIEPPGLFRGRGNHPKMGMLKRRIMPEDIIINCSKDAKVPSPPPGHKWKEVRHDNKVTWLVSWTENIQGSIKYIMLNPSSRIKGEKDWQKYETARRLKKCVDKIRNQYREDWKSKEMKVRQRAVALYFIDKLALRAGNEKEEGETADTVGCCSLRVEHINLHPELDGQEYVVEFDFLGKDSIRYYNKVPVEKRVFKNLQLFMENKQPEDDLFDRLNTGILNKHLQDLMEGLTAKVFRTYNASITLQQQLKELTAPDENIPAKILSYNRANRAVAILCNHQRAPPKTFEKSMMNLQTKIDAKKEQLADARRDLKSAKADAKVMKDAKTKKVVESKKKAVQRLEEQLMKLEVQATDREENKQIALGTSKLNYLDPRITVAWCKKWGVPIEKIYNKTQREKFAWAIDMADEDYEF

Aspergillus fumigatus [18] = assay: Antimicrobial activity against Aspergillus fumigatus at 1.25 ug/mL by agar diffusion method; format: functional; details: read-out: IZ
Penicillium italicum [19] = assay: Antimicrobial activity against Penicillium italicum at 2.5 ug/mL by agar diffusion method; format: functional; details: read-out: IZ
Candida albicans [20] = assay: Antimicrobial activity against Candida albicans by agar diffusion method; format: functional
Method in brief: (§1)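 Agar diffusion on plates against bacteria and fungi. MIC taken as the lowest concentration giving no visible growth on the plate.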

Bacillus subtilis [21] = assay: Antimicrobial activity against Bacillus subtilis by agar diffusion method; format: functional; method in brief: as §1
Pseudomonas aeruginosa [22] = assay: Antimicrobial activity against Pseudomonas aeruginosa at 5 ug/mL by agar diffusion method; format: functional; details: read-out: IZ
Escherichia coli [23] = assay: Antimicrobial activity against Escherichia coli at 2.5 ug/mL by agar diffusion method; format: functional; details: read-out: IZ
Bacillus subtilis [24] = assay: Antimicrobial activity against Bacillus subtilis at 1.25 ug/mL by agar diffusion method; format: functional; details: read-out: IZ
Candida albicans [25] = assay: Antimicrobial activity against Candida albicans at 5 ug/mL by agar diffusion method; format: functional; details: read-out: IZ
MC-38 = assay: Antitumor activity against mouse Colon 38 cells implanted in iv dosed C57BL/6 mouse administered as single dose; format: functional, organism-based
Method in brief: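 Female C57BL/6 mice, 6 weeks old, given about 30 mg Colon 38 tumor tissue s.c. in the flank. Randomized into groups of n = 5 when tumors reached about 300 mm3 (day 1). Compound in 5% glucose given as a single iv tail-vein dose on day 1; controls received 5% glucose. Tumor volume = (length × width²)/2 and body weight tracked.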

Staphylococcus aureus [26] = assay: Antimicrobial activity against Staphylococcus aureus by agar diffusion method; format: functional; method in brief: as §1
Staphylococcus aureus [27] = assay: Antimicrobial activity against Staphylococcus aureus at 1.25 ug/mL by agar diffusion method; format: functional; details: read-out: IZ
Penicillium italicum [28] = assay: Antimicrobial activity against Penicillium italicum by agar diffusion method; format: functional; method in brief: as §1
[29] = tested on: Syncephalastrum racemosum; assay: Antimicrobial activity against Syncephalastrum racemosum at 5 ug/mL by agar diffusion method; format: functional; details: read-out: IZ
Aspergillus fumigatus [30] = assay: Antimicrobial activity against Aspergillus fumigatus by agar diffusion method; format: functional; method in brief: as §1
Bacillus subtilis [31] = assay: Antimicrobial activity against Bacillus subtilis at 2.5 ug/mL by agar diffusion method; format: functional; details: read-out: IZ
Escherichia coli [32] = assay: Antimicrobial activity against Escherichia coli at 5 ug/mL by agar diffusion method; format: functional; details: read-out: IZ
[33] = Antioxidant activity assessed as inhibition of peroxynitrite-mediated 3-nitrotyrosine formation by HPLC; format: functional
Method in brief: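 Tyrosine and peroxynitrite, each 100 µM, reacted with compound at 0–300 µM in 100 mM phosphate buffer pH 7.4 at 37 °C for 15 min. Peroxynitrite made from acidified H2O2 plus KNO2, quenched with NaOH, and kept on ice no longer than 30 min before use.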

[34] = tested on: Syncephalastrum racemosum; assay: Antimicrobial activity against Syncephalastrum racemosum by agar diffusion method; format: functional; method in brief: as §1

Chain of DNA topoisomerase 2-alpha (Mus musculus) (Q01320 whole entry): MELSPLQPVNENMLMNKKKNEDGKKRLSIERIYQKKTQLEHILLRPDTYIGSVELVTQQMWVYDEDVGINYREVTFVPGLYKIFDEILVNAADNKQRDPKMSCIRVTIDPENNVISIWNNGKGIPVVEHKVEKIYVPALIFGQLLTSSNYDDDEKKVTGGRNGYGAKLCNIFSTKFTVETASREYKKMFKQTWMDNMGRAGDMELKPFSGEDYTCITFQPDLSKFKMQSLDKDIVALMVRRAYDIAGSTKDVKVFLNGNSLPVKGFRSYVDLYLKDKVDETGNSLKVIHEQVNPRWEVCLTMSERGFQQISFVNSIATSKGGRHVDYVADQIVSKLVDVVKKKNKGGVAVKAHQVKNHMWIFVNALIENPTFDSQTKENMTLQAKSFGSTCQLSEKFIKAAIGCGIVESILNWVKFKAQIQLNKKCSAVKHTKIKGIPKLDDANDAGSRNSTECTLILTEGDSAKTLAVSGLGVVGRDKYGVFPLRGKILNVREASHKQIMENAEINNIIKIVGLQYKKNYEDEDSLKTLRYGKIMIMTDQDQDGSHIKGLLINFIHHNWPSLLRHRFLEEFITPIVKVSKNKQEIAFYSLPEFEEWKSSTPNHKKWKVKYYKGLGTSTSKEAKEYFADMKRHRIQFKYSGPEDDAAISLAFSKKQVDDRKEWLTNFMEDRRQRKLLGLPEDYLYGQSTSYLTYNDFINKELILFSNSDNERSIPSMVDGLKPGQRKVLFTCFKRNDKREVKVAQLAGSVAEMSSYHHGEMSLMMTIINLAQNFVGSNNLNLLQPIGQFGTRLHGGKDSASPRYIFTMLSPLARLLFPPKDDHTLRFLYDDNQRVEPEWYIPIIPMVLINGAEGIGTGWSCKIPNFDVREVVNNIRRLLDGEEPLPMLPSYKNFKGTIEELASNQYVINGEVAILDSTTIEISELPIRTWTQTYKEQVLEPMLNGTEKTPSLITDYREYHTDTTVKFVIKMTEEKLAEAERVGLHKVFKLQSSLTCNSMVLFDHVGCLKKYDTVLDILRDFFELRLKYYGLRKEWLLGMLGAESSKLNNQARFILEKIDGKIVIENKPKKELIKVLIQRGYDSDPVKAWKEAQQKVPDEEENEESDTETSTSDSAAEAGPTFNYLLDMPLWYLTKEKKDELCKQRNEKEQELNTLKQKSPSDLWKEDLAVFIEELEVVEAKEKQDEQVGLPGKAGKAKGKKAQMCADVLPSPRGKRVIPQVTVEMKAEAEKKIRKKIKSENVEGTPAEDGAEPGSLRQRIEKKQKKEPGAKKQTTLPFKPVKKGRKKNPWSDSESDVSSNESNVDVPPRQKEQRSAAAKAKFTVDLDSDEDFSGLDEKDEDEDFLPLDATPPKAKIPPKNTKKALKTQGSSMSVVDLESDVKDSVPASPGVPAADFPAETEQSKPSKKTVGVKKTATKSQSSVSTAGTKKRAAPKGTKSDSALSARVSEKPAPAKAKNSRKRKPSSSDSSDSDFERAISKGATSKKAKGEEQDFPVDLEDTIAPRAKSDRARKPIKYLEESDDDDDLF

CC(=O)c1ccc(N/N=C2\CCCc3ccccc3C2=O)cc1
MIC (Measles morbillivirus): 6.12 µg/mL (≈ 20 µM)
zone of inhibition at 5 µg/mL (Staphylococcus aureus [1]): 15 mm
zone of inhibition at 2.5 µg/mL (Pseudomonas aeruginosa [2]): 0 mm
zone of inhibition at 1.25 µg/mL [3]: 6 mm
zone of inhibition at 1.25 µg/mL (Pseudomonas aeruginosa [4]): 0 mm
zone of inhibition at 1.25 µg/mL (Candida albicans [5]): 3 mm
zone of inhibition at 2.5 µg/mL (Aspergillus fumigatus [6]): 11 mm
zone of inhibition at 2.5 µg/mL (Staphylococcus aureus [7]): 8 mm
zone of inhibition at 5 µg/mL (Bacillus subtilis [8]): 16 mm
zone of inhibition at 1.25 µg/mL (Escherichia coli [9]): 0 mm
Activity [10]: 81%
zone of inhibition at 2.5 µg/mL (Candida albicans [11]): 7 mm
Ratio [12]: 4.33
MIC (Hepatitis C virus): 1.09 µg/mL (≈ 3.56 µM)
zone of inhibition at 5 µg/mL (Aspergillus fumigatus [13]): 20 mm
zone of inhibition at 5 µg/mL (Penicillium italicum [14]): 17 mm
zone of inhibition at 1.25 µg/mL (Penicillium italicum [15]): 4 mm
zone of inhibition at 2.5 µg/mL [16]: 9 mm
Ratio [17]: 4.3
zone of inhibition at 1.25 µg/mL (Aspergillus fumigatus [18]): 6 mm
zone of inhibition at 2.5 µg/mL (Penicillium italicum [19]): 6 mm
MIC (Candida albicans [20]): 1.25 µg/mL (≈ 4.08 µM)
MIC (Bacillus subtilis [21]): 0.313 µg/mL (≈ 1.02 µM)
zone of inhibition at 5 µg/mL (Pseudomonas aeruginosa [22]): 0 mm
zone of inhibition at 2.5 µg/mL (Escherichia coli [23]): 0 mm
zone of inhibition at 1.25 µg/mL (Bacillus subtilis [24]): 7 mm
zone of inhibition at 5 µg/mL (Candida albicans [25]): 10 mm
Activity (MC-38): Active
MIC (Staphylococcus aureus [26]): 0.625 µg/mL (≈ 2.04 µM)
zone of inhibition at 1.25 µg/mL (Staphylococcus aureus [27]): 5 mm
MIC (Penicillium italicum [28]): 1.25 µg/mL (≈ 4.08 µM)
zone of inhibition at 5 µg/mL [29]: 16 mm
MIC (Aspergillus fumigatus [30]): 0.625 µg/mL (≈ 2.04 µM)
zone of inhibition at 2.5 µg/mL (Bacillus subtilis [31]): 10 mm
zone of inhibition at 5 µg/mL (Escherichia coli [32]): 12 mm
IC50 [33]: 56.1 µM
MIC [34]: 0.313 µg/mL (≈ 1.02 µM)
